According to ChEMBL document CHEMBL4177623, “Concise syntheses and HCV NS5B polymerase inhibition of (2'R)-3 and (2'S)-2'-ethynyluridine-10 and related nucleosides” (Bioorg Med Chem Lett, 2017):
pEC50, pIC50: −log10 of the molar value.

System: Hepatitis C virus
Assay: Antiviral activity against HCV genotype 1b Con1 infected in replicon cells after 3 days by real-time PCR analysis
Format: functional, organism-based, Hepacivirus hominis
Conditions: isolate Con1, 72 h
Method in brief: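 Con1 genotype 1b replicon cells plated at 5000/well one day before dosing; inhibitor added from DMSO in 10 serial twofold dilutions, triplicate, final 0.5% DMSO, 10% FBS. Harvest 3 days post-dose; replicon RNA measured by real-time RT-PCR (Taqman) normalised to GAPDH RNA; EC50 derived.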

SMILES | pEC50
CC#C[C@@]1(F)[C@H](O)[C@@H](CO)O[C@H]1n1ccc(=O)[nH]c1=O | < 4.00
C#C[C@@]1(O)[C@H](O)[C@@H](CO)O[C@H]1n1ccc(=O)[nH]c1=O | < 4.00
CC#C[C@@]1(O)[C@H](O)[C@@H](CO)O[C@H]1n1ccc(=O)[nH]c1=O | < 4.00

Target: RNA-directed RNA polymerase (Hepacivirus hominis, UniProt O39930)
Sequence (O39930 whole entry): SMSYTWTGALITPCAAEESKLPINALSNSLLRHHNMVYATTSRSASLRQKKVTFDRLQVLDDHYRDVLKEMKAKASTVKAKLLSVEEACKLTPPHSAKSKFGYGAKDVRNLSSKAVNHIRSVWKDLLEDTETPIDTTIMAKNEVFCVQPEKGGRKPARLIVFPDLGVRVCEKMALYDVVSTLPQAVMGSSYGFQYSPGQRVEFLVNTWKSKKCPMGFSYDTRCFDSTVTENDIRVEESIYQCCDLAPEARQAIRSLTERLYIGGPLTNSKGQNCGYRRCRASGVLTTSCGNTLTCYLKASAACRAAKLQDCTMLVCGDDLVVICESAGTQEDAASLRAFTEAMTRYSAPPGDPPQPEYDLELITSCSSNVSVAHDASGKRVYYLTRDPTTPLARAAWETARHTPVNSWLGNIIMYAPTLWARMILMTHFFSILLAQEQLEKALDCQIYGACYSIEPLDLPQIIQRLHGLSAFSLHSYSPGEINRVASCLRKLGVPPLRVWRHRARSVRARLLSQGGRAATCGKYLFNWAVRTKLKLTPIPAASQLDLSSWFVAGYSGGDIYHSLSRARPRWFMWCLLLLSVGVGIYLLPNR
Assay: Inhibition of wild-type HCV genotype 1b BK NS5B Cdelta55 RNA dependent RNA polymerase using RNA as substrate after 1 hr in presence of NTPs by [33P]-CTP based topcount assay
Design: species or system Hepatitis C virus (isolate BK)
Conditions: not given

SMILES | pIC50
CC#C[C@@]1(O)[C@H](O)[C@@H](COP(=O)(O)OP(=O)(O)OP(=O)(O)O)O[C@H]1n1ccc(=O)[nH]c1=O | 6.80
CC#C[C@@]1(F)[C@H](O)[C@@H](COP(=O)(O)OP(=O)(O)OP(=O)(O)O)O[C@H]1n1ccc(=O)[nH]c1=O | 5.00
C#C[C@]1(O)[C@H](O)[C@@H](COP(=O)(O)OP(=O)(O)OP(=O)(O)O)O[C@H]1n1ccc(=O)[nH]c1=O | 4.27
CCCCCCN(C)C.CCCCCCN(C)C.CCCCCCN(C)C.CCCCCCN(C)C.C[C@@]1(F)[C@H](O)[C@@H](COP(=O)(O)OP(=O)(O)OP(=O)(O)O)O[C@H]1n1ccc(=O)[nH]c1=O | 5.96
C#C[C@@]1(O)[C@H](O)[C@@H](COP(=O)(O)OP(=O)(O)OP(=O)(O)O)O[C@H]1n1ccc(=O)[nH]c1=O | 7.05
C#C[C@@]1(F)[C@H](O)[C@@H](COP(=O)(O)OP(=O)(O)OP(=O)(O)O)O[C@H]1n1ccc(=O)[nH]c1=O | 5.44
